The target of assay [1] is Misshapen-like kinase 1 (Homo sapiens) (UniProt Q8N4C8). Description: Inhibition of ZC3/MINK Lys2 labeling site in human A-375 cells at 0.05 uM by KiNativ Profiling analysis relative to control. It is filed as cell-based.
Assay [2] concerns the target Cyclin-dependent kinase 18 (Homo sapiens) (UniProt Q07002). The assay can be described thus: Inhibition of PCTAIRE3 Lys1 labeling site harbouring SKLTENLVALKEIRLEHEEGAPCTAIR in human A-375 cells at 5 uM by KiNativ Profiling analysis relative to control. It is filed as cell-based. In short, it runs like this: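 Live A375 melanoma cells were treated with compound at 5 or 0.5 μM, then lysed. Lysates were labeled with a lysine-reactive ATP or ADP-biotin probe. Read-out was the compound's protection of kinase labeling sites from probe labeling (KiNativ).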

In assay [3] the target is T1, Serine/threonine-protein kinase Nek9 (Homo sapiens) (UniProt Q8TD19).
T1 sequence (whole entry): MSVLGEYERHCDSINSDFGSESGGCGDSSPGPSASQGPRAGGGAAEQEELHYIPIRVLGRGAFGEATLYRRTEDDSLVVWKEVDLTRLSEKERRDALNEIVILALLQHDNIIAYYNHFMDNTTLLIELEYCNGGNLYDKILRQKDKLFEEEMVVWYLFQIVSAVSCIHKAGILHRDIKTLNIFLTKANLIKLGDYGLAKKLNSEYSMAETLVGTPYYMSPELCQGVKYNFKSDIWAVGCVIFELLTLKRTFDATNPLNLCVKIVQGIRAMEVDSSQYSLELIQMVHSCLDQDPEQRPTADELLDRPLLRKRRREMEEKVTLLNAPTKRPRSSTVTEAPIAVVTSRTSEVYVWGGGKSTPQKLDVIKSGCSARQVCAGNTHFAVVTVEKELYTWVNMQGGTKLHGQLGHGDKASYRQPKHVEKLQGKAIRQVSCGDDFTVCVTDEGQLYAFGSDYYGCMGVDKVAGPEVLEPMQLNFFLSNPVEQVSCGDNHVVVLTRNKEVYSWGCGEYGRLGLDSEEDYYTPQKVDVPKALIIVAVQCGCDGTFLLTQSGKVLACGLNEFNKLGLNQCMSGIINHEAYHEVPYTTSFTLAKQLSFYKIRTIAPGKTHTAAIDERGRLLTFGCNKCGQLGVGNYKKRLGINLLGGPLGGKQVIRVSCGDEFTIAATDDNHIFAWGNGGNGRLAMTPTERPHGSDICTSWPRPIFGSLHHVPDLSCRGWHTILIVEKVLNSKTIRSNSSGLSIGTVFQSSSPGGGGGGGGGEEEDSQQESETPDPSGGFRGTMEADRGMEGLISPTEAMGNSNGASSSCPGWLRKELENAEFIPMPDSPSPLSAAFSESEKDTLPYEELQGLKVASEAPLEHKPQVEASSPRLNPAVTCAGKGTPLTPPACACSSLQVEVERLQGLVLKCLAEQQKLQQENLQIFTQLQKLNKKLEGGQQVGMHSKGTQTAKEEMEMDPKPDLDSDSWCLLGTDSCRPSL
Description: Inhibition of NEK9 Lys1 labeling site harbouring RTEDDSLVVWKEVDLTR in human A-375 cells at 0.05 uM by KiNativ Profiling analysis relative to control. It is filed as cell-based.

Assay [4] deals with T2, Inhibitor of nuclear factor kappa-B kinase subunit epsilon (Homo sapiens) (UniProt Q14164).
T2 sequence (whole entry): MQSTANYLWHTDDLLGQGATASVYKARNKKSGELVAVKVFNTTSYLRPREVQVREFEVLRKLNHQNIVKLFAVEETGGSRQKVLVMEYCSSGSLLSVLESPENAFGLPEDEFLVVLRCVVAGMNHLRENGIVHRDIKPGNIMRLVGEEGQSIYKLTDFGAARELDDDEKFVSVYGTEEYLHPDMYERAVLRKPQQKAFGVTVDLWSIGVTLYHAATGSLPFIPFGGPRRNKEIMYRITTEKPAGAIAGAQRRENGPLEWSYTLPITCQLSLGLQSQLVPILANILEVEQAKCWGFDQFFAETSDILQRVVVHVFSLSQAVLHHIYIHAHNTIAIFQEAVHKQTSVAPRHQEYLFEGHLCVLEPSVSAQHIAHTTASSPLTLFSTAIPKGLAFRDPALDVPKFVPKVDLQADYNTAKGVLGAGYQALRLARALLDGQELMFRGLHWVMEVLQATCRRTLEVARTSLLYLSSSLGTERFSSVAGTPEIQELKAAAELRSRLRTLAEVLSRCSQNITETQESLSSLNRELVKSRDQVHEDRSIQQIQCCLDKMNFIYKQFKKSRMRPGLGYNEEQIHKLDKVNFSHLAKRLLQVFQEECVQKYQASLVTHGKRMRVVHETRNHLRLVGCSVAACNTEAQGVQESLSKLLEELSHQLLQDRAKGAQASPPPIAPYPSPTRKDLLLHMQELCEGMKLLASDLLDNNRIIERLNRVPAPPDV
The assay can be described thus: Inhibition of IKKe Lys2 labeling site in human A-375 cells at 0.05 uM by KiNativ Profiling analysis relative to control. It is filed as cell-based.

The target in assay [5] is Serine/threonine-protein kinase B-raf (Homo sapiens, UniProt P15056). Description: Inhibition of BRAF Lys2 labeling site in human A-375 cells at 5 uM by KiNativ Profiling analysis relative to control. It is filed as cell-based. In short, it runs like this:
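Live A375 melanoma cells were treated with compound at 5 or 0.5 μM, then lysed. The lysates were labeled with a lysine-reactive ATP or ADP-biotin probe. Kinase protection from probe labeling was measured by KiNativ.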

In assay [6] the target is DNA-PK/Ku70/Ku85 (Homo sapiens) (UniProt P78527+P12956+P13010). Description: Inhibition of DNAPK ATP labeling site harbouring EHPFLVKGGEDLR in human A-375 cells at 0.05 uM by KiNativ Profiling analysis relative to control. It is filed as cell-based.
The target of assay [7] is Serine/threonine-protein kinase 25 (Homo sapiens) (UniProt O00506). The assay can be described thus: Inhibition of YSK1 Lys2 labeling site in human A-375 cells at 0.5 uM by KiNativ Profiling analysis relative to control. In kind it is cell-based.
The target of assay [8] is Casein kinase I isoform epsilon (Homo sapiens) (UniProt P49674). The assay can be described thus: Inhibition of CK1epsilon Lys2 labeling site in human A-375 cells at 0.05 uM by KiNativ Profiling analysis relative to control. It is filed as cell-based.
Assay [9] addresses Tyrosine-protein kinase ABL2 (Homo sapiens, UniProt P42684). The assay can be described thus: Inhibition of ARG (unknown origin) ACT labeling site by KiNativ Profiling analysis.
Assay [10] concerns the target Tyrosine-protein kinase Lyn (Homo sapiens, UniProt P07948). The assay can be described thus: Inhibition of LYN Lys1 labeling site in human A-375 cells at 0.5 uM by KiNativ Profiling analysis relative to control. It is filed as cell-based.

pIC50: −log10 of the molar value.

Chain of Tyrosine-protein kinase ABL2 (P42684 whole entry): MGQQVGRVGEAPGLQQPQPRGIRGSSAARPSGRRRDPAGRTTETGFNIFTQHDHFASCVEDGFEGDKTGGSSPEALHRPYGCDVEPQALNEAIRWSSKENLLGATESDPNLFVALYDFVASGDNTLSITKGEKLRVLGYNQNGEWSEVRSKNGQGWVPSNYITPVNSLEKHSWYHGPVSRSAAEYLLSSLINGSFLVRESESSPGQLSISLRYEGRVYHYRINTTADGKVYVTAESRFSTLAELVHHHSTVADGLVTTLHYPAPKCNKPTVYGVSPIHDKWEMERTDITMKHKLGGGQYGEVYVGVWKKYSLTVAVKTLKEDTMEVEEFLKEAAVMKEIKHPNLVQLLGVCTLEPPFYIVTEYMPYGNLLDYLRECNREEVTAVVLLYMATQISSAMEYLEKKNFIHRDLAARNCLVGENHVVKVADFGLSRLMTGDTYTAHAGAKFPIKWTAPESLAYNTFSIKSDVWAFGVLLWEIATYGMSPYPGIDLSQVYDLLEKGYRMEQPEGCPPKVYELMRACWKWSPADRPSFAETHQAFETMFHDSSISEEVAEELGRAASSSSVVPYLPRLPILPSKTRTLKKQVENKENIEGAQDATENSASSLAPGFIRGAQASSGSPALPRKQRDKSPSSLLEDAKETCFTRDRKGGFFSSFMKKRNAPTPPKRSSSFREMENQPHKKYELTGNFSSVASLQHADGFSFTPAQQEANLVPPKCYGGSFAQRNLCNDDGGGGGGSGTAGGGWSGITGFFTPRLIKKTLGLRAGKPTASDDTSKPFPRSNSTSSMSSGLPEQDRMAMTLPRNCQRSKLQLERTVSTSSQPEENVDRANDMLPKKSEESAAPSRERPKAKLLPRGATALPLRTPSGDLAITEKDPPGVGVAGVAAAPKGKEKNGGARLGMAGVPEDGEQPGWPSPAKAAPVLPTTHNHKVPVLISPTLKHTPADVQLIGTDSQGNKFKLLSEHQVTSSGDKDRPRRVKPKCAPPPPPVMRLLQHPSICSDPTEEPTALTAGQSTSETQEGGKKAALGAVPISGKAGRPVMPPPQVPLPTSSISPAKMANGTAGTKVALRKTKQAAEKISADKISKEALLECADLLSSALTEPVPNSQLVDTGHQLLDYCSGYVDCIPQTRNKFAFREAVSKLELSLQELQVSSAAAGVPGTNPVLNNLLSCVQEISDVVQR
Chain of Serine/threonine-protein kinase B-raf (P15056 whole entry): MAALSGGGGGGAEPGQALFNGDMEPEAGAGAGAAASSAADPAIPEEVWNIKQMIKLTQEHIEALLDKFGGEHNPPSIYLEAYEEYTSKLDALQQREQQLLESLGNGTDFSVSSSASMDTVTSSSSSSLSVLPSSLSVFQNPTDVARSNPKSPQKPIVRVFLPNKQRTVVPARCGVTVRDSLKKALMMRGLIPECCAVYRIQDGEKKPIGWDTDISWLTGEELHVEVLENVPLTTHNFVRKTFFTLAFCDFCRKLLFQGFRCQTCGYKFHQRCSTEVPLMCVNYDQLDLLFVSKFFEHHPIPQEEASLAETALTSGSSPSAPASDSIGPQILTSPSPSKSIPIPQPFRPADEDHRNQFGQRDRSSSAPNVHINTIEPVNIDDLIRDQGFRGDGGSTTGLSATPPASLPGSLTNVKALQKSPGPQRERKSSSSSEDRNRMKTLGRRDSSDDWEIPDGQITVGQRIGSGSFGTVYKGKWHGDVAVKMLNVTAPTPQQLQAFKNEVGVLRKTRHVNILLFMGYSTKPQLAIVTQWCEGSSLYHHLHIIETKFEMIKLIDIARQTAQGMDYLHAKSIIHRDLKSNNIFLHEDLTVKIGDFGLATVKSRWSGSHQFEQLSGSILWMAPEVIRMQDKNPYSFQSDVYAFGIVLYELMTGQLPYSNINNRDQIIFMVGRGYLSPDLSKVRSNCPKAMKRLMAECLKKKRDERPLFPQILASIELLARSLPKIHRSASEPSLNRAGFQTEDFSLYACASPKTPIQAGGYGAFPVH
Chain of Casein kinase I isoform epsilon (Homo sapiens) (P49674 whole entry, looked up, canonical isoform): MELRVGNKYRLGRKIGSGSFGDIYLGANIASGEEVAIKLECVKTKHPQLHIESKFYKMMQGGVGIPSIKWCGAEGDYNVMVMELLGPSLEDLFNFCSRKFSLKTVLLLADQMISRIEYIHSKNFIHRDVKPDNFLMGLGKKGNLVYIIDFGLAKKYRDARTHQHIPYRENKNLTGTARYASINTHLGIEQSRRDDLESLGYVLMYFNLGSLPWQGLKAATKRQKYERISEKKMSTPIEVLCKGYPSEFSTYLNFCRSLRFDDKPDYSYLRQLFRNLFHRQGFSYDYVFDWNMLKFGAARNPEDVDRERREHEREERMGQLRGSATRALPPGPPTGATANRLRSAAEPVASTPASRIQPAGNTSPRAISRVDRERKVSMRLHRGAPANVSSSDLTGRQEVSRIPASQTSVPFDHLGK
Chain of Misshapen-like kinase 1 (Homo sapiens) (Q8N4C8 whole entry, looked up): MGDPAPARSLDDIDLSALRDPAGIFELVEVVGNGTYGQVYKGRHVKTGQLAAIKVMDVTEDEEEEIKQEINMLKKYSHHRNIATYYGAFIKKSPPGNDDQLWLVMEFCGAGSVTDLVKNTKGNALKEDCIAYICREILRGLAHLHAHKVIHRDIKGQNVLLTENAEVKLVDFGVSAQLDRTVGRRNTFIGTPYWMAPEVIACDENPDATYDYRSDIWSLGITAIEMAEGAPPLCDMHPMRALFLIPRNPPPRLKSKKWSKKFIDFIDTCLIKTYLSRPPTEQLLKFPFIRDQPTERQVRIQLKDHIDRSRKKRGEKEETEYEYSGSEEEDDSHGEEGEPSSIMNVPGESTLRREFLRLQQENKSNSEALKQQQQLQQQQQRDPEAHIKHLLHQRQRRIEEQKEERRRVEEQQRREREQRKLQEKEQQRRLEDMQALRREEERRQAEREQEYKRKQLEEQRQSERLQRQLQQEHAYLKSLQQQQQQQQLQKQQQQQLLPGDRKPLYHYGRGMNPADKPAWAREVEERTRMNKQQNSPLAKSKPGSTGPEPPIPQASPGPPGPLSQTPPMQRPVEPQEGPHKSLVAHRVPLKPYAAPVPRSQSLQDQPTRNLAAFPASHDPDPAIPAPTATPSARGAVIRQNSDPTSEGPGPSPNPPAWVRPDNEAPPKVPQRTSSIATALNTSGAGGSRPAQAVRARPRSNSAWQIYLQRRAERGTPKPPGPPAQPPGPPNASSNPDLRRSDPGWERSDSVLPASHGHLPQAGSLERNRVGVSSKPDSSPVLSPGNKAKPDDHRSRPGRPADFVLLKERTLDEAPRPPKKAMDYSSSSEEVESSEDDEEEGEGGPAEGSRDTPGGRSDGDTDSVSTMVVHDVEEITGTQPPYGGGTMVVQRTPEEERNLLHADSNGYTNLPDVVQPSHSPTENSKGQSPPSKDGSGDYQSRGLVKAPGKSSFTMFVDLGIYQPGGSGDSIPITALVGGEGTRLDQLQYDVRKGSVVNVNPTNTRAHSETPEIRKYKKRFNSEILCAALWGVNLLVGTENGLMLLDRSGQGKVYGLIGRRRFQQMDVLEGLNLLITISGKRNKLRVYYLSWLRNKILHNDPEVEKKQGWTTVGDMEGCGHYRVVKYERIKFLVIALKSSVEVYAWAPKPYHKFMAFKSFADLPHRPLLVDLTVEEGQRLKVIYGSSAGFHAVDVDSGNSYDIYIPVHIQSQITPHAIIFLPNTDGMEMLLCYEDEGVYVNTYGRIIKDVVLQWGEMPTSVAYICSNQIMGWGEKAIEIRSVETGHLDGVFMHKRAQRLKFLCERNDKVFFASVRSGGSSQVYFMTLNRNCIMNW
Chain of Serine/threonine-protein kinase 25 (Homo sapiens) (O00506 whole entry, looked up, canonical isoform): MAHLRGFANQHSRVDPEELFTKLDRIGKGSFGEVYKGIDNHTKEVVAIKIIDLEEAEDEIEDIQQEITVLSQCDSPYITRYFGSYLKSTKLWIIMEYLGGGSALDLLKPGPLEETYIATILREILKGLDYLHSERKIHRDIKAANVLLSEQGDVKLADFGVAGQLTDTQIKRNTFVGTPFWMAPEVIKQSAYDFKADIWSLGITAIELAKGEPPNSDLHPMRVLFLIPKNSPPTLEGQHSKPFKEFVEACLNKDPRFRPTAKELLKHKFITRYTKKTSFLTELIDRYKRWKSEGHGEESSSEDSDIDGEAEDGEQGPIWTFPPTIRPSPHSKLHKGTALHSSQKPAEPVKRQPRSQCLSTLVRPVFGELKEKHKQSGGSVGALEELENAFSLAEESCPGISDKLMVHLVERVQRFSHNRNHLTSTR
Chain of Tyrosine-protein kinase Lyn (P07948 2-512 limits assumed): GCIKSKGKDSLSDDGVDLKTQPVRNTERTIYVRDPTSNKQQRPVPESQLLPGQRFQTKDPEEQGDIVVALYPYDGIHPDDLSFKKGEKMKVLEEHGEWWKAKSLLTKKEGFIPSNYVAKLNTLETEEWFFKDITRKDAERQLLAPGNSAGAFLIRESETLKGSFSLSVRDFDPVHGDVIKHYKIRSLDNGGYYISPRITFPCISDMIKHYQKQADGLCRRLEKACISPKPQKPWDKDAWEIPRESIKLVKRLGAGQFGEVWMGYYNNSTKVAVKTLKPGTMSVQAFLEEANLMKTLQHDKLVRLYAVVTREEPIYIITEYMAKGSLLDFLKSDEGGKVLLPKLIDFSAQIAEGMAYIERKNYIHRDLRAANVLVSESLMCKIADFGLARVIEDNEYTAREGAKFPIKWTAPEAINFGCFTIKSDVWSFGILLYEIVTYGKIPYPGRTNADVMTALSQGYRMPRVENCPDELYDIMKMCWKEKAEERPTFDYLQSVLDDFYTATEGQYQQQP

As for `CCN1CCN(Cc2ccc(NC(=O)c3ccc(C)c(/C=C/c4cnc5[nH]ccc5c4OC)c3)cc2C(F)(F)F)CC1`, the inhibition (as a rule, the relative decrease from the control value, in per cent) in [1] was 19.5%; in [2], 21.3%; in [3], 18.8%; in [4] it was 19.8%; in [5], 61.5%; in assay [6], 9.9%. For the same compound, the inhibition in assay [7] is 9.8%; in [8], -9.6%; in [10], > 95%. Further, in [9], the pIC50 (as a rule, the negative decadic logarithm of the IC50, by convention in mol/L) is 7.29.
For `CCN1CCN(Cc2ccc(NC(=O)c3ccc(C)c(Oc4ccnc5[nH]ccc45)c3)cc2C(F)(F)F)CC1`, the inhibition is 32.6% in assay [1]; 56.6% in assay [2]; 1.8% in assay [3]; 29.2% in assay [4]; 66.8% in assay [5]; -9.3% in assay [6]. The inhibition in [7] was 12.5%; in [8], -0.7%; in [10] it was 90.5%. Also, in [9], the pIC50 was 7.12.

The record behind these values is ChEMBL document CHEMBL5696442, “Discovery of type II inhibitors of TGFβ-activated kinase 1 (TAK1) and mitogen-activated protein kinase kinase kinase kinase 2 (MAP4K2)” (J Med Chem, 2015).
